In ChEMBL document CHEMBL5303300, “EUbOPEN Chemogenomics Library - Multiplex” (2023):
Several values for one entry are separate records, joined by “and”; a condition that tells them apart may be missing. Identical values can stand only once.

Test system: U2OS
Assay: Multiplex assay against U2OS
Assay type: toxicity, cell-based
Conditions: human, number of replicates 2
In short: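 Tubulin, mitochondrial-mass and membrane-permeability phenotypes are per cents of healthy-nucleus cells. Cells were gated by CellPathfinder machine learning into Hoechst high-intensity objects or normal cells, normal cells into healthy, pyknosed or fragmented nuclei, and pyknosed cells into mitotic or apoptotic. Before that, live cells stained at seeding with Hoechst33342, BioTracker Green Microtubule Cytoskeleton Dye, MitoTracker Red and Annexin V Alexa Fluor 680 were imaged on a CQ1 microscope at 37°C and 5% CO2 after compound addition.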

[1] = 12 h, 1 µM, compound concentration 1 uM
[2] = 12 h, 10 µM, compound concentration 10 uM
[3] = 24 h, 1 µM, compound concentration 1 uM
[4] = 24 h, 10 µM, compound concentration 10 uM
[5] = 48 h, 1 µM, compound concentration 1 uM
[6] = 48 h, 10 µM, compound concentration 10 uM

## CC(C)S(=O)(=O)c1ccccc1Nc1nc(N[C@@H]2CCCN(CCCCCCCNC(=O)COc3cccc4c3C(=O)N(C3CCC(=O)NC3=O)C4=O)C2)ncc1Cl (stereo partly drawn)
[1]
  Population Apoptotic (%): 82% and 80%
  Population Fragmented Nuclei (%): 14% and 8%
  Population Healthy Nuclei (%): 43% and 61%
  Population Hoechst High Intensity Objects (%): 0% and 1%
  Population Membrane Permeable-Phenotype (%): 5%
  Population Mitochondria Different-Phenotype (%): 5% and 6%
  Population Mitotic Cells (%): 17% and 19%
  Population Normal (%): 100% and 98%
  Population Pyknosed Nuclei (%): 41% and 30%
  Population Tubulin-Different-Phenotype (%): 66% and 62%
[2]
  Population Apoptotic (%): 85% and 81%
  Population Fragmented Nuclei (%): 11% and 7%
  Population Healthy Nuclei (%): 38% and 61%
  Population Hoechst High Intensity Objects (%): 0% and 5%
  Population Membrane Permeable-Phenotype (%): 81% and 57%
  Population Mitochondria Different-Phenotype (%): 62% and 55%
  Population Mitotic Cells (%): 14% and 18%
  Population Normal (%): 100% and 94%
  Population Pyknosed Nuclei (%): 50% and 31%
  Population Tubulin-Different-Phenotype (%): 100% and 96%
[3]
  Population Apoptotic (%): 83% and 87%
  Population Fragmented Nuclei (%): 24% and 14%
  Population Healthy Nuclei (%): 22% and 41%
  Population Hoechst High Intensity Objects (%): 0% and 2%
  Population Membrane Permeable-Phenotype (%): 0% and 5%
  Population Mitochondria Different-Phenotype (%): 0% and 6%
  Population Mitotic Cells (%): 16% and 12%
  Population Normal (%): 100% and 97%
  Population Pyknosed Nuclei (%): 53% and 44%
  Population Tubulin-Different-Phenotype (%): 70% and 87%
[4]
  Population Apoptotic (%): 93% and 89%
  Population Fragmented Nuclei (%): 21% and 10%
  Population Healthy Nuclei (%): 19% and 31%
  Population Hoechst High Intensity Objects (%): 0% and 8%
  Population Membrane Permeable-Phenotype (%): 0% and 25%
  Population Mitotic Cells (%): 6% and 10%
  Population Normal (%): 100% and 91%
  Population Pyknosed Nuclei (%): 59% and 58%
  Population Tubulin-Different-Phenotype (%): 40% and 55%
[5]
  Population Apoptotic (%): 96% and 95%
  Population Healthy Nuclei (%): 22% and 28%
  Population Hoechst High Intensity Objects (%): 2% and 3%
  Population Mitotic Cells (%): 3% and 4%
  Population Normal (%): 97% and 96%
  Population Pyknosed Nuclei (%): 54% and 63%
  Population Tubulin-Different-Phenotype (%): 90% and 85%
[6]
  Population Apoptotic (%): 90% and 97%
  Population Fragmented Nuclei (%): 8% and 22%
  Population Healthy Nuclei (%): 12% and 0%
  Population Hoechst High Intensity Objects (%): 9% and 2%
  Population Mitotic Cells (%): 9% and 2%
  Population Normal (%): 90% and 97%
  Population Pyknosed Nuclei (%): 79% and 77%

## Cn1cc(-c2ccc(-c3cncc(Cl)c3N3CCC4(CCNC4=O)CC3)cc2)cn1
[1]
  Population Apoptotic (%): 56% and 66%
  Population Healthy Nuclei (%): 86% and 64%
  Population Hoechst High Intensity Objects (%): 0%
  Population Membrane Permeable-Phenotype (%): 3% and 7%
  Population Mitochondria Different-Phenotype (%): 1% and 0%
  Population Mitotic Cells (%): 43% and 33%
  Population Normal (%): 99% and 100%
  Population Pyknosed Nuclei (%): 8% and 7%
  Population Tubulin-Different-Phenotype (%): 64% and 40%
[2]
  Population Apoptotic (%): 100% and 50%
  Population Healthy Nuclei (%): 61% and 79%
  Population Hoechst High Intensity Objects (%): 0%
  Population Membrane Permeable-Phenotype (%): 19% and 10%
  Population Mitochondria Different-Phenotype (%): 0% and 6%
  Population Normal (%): 100%
  Population Pyknosed Nuclei (%): 9% and 14%
  Population Tubulin-Different-Phenotype (%): 23% and 36%
[3]
  Population Apoptotic (%): 72% and 66%
  Population Healthy Nuclei (%): 88% and 65%
  Population Hoechst High Intensity Objects (%): 0%
  Population Membrane Permeable-Phenotype (%): 2% and 7%
  Population Mitochondria Different-Phenotype (%): 2% and 0%
  Population Mitotic Cells (%): 27% and 33%
  Population Normal (%): 100%
  Population Pyknosed Nuclei (%): 8% and 6%
  Population Tubulin-Different-Phenotype (%): 65% and 39%
[4]
  Population Apoptotic (%): 88% and 60%
  Population Healthy Nuclei (%): 59% and 80%
  Population Hoechst High Intensity Objects (%): 0%
  Population Membrane Permeable-Phenotype (%): 20% and 14%
  Population Mitochondria Different-Phenotype (%): 0% and 17%
  Population Normal (%): 100% and 99%
  Population Pyknosed Nuclei (%): 21% and 13%
  Population Tubulin-Different-Phenotype (%): 32% and 46%
[5]
  Population Apoptotic (%): 70% and 100%
  Population Healthy Nuclei (%): 88% and 65%
  Population Hoechst High Intensity Objects (%): 0%
  Population Membrane Permeable-Phenotype (%): 2% and 5%
  Population Mitochondria Different-Phenotype (%): 3% and 0%
  Population Normal (%): 99% and 100%
  Population Pyknosed Nuclei (%): 7% and 6%
  Population Tubulin-Different-Phenotype (%): 65% and 47%
[6]
  Population Apoptotic (%): 78% and 92%
  Population Fragmented Nuclei (%): 7% and 17%
  Population Healthy Nuclei (%): 74% and 53%
  Population Hoechst High Intensity Objects (%): 0%
  Population Membrane Permeable-Phenotype (%): 25% and 33%
  Population Mitotic Cells (%): 21% and 7%
  Population Normal (%): 100%
  Population Pyknosed Nuclei (%): 17% and 28%
  Population Tubulin-Different-Phenotype (%): 50% and 45%

## CC(C)(C)c1cnc(CSc2cnc(NC(=O)C3CCNCC3)s2)o1 [BMS-387032]
[1]
  Population Apoptotic (%): 83% and 88%
  Population Healthy Nuclei (%): 60% and 73%
  Population Hoechst High Intensity Objects (%): 1% and 0%
  Population Membrane Permeable-Phenotype (%): 8% and 3%
  Population Mitochondria Different-Phenotype (%): 2% and 4%
  Population Mitotic Cells (%): 16% and 12%
  Population Normal (%): 98% and 100%
  Population Pyknosed Nuclei (%): 10% and 19%
  Population Tubulin-Different-Phenotype (%): 80% and 82%
  Total Cell Count: 61 and 128
[2]
  Population Apoptotic (%): 85% and 65%
  Population Healthy Nuclei (%): 32% and 71%
  Population Hoechst High Intensity Objects (%): 0% and 1%
  Population Mitochondria Different-Phenotype (%): 7% and 11%
  Population Mitotic Cells (%): 14% and 35%
  Population Normal (%): 100% and 98%
  Population Pyknosed Nuclei (%): 17% and 22%
[3]
  Population Apoptotic (%): 66% and 94%
  Population Fragmented Nuclei (%): 22% and 9%
  Population Healthy Nuclei (%): 62% and 69%
  Population Hoechst High Intensity Objects (%): 1% and 0%
  Population Membrane Permeable-Phenotype (%): 8% and 1%
  Population Mitochondria Different-Phenotype (%): 5%
  Population Normal (%): 98% and 100%
  Population Pyknosed Nuclei (%): 15% and 21%
  Population Tubulin-Different-Phenotype (%): 75% and 77%
  Total Cell Count: 60 and 163
[4]
  Population Apoptotic (%): 87% and 78%
  Population Healthy Nuclei (%): 32% and 41%
  Population Hoechst High Intensity Objects (%): 0%
  Population Mitochondria Different-Phenotype (%): 21% and 25%
  Population Mitotic Cells (%): 12% and 21%
  Population Normal (%): 100% and 99%
  Population Pyknosed Nuclei (%): 18% and 46%
  Population Tubulin-Different-Phenotype (%): 57% and 52%
[5]
  Population Apoptotic (%): 68% and 93%
  Population Fragmented Nuclei (%): 23% and 8%
  Population Healthy Nuclei (%): 55% and 66%
  Population Hoechst High Intensity Objects (%): 0%
  Population Mitochondria Different-Phenotype (%): 6% and 5%
  Population Normal (%): 100%
  Population Pyknosed Nuclei (%): 21% and 25%
  Population Tubulin-Different-Phenotype (%): 89% and 80%
  Total Cell Count: 89 and 235
[6]
  Population Apoptotic (%): 84% and 94%
  Population Healthy Nuclei (%): 21% and 9%
  Population Hoechst High Intensity Objects (%): 0% and 4%
  Population Membrane Permeable-Phenotype (%): 80% and 41%
  Population Mitochondria Different-Phenotype (%): 40% and 52%
  Population Mitotic Cells (%): 15% and 5%
  Population Normal (%): 100% and 95%
  Population Pyknosed Nuclei (%): 27% and 75%
  Population Tubulin-Different-Phenotype (%): 50% and 76%

## CS(=O)(=O)c1ccc(C(=O)Nc2cc(F)cc(COc3cc(F)c(Br)cc3CN3CC[C@H](O)C3)c2)c(Cl)c1.O=CO
[1]
  Population Apoptotic (%): 33% and 58%
  Population Fragmented Nuclei (%): 2%
  Population Normal (%): 100%
[2]
  Population Apoptotic (%): 60% and 54%
  Population Normal (%): 100%
[3]
  Population Apoptotic (%): 82% and 66%
  Population Fragmented Nuclei (%): 2% and 3%
  Population Normal (%): 100% and 96%
[4]
  Population Apoptotic (%): 61% and 71%
  Population Normal (%): 100% and 99%
[5]
  Population Apoptotic (%): 63% and 88%
  Population Fragmented Nuclei (%): 2% and 1%
  Population Normal (%): 100%
[6]
  Population Apoptotic (%): 94% and 89%
  Population Normal (%): 98%

## CS(=O)(=O)c1ccc(C(=O)Nc2cccc(COc3cc(F)c(Br)cc3CN3CC[C@H](O)C3)c2)c(Cl)c1.O=CO
[1]
  Population Apoptotic (%): 62% and 55%
  Population Hoechst High Intensity Objects (%): 0%
  Population Pyknosed Nuclei (%): 19% and 14%
[2]
  Population Apoptotic (%): 66% and 54%
  Population Healthy Nuclei (%): 36% and 74%
  Population Hoechst High Intensity Objects (%): 0%
  Population Pyknosed Nuclei (%): 20% and 16%
  Total Cell Count: 90 and 192
[3]
  Population Apoptotic (%): 50% and 66%
  Population Healthy Nuclei (%): 56%
  Population Hoechst High Intensity Objects (%): 0%
  Population Pyknosed Nuclei (%): 20% and 10%
[4]
  Population Apoptotic (%): 82% and 73%
  Population Healthy Nuclei (%): 33%
  Population Hoechst High Intensity Objects (%): 0%
  Population Pyknosed Nuclei (%): 19% and 26%
  Total Cell Count: 86 and 214
[5]
  Population Apoptotic (%): 58% and 92%
  Population Fragmented Nuclei (%): 22%
  Population Healthy Nuclei (%): 58%
  Population Hoechst High Intensity Objects (%): 0%
  Population Pyknosed Nuclei (%): 19% and 10%
[6]
  Population Apoptotic (%): 88% and 84%
  Population Healthy Nuclei (%): 26%
  Population Hoechst High Intensity Objects (%): 0%
  Population Pyknosed Nuclei (%): 28%
